# The source made the active and inactive calls. The rule behind the calls is not given here.
# Experiments:
# [1] = Aqueous solubility in 0.01 N Hcl; type: physicochemical
# Liver microsomes = test: Metabolic stability assessed as covalent binding in presence of NADPH and GSH in rat liver microsomes at 10 uM after 1 hr; type: ADME, Microsome
# Method in brief: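 14C-labelled compound at 10 µM with human or rat liver microsomes (1 mg/mL) in 0.1 M potassium phosphate pH 7.4, with or without 1 mM NADPH and 1 mM glutathione, 60 min; quenched with ice-cold acetonitrile. Pellet washed with 80% methanol and ethanol/ether, solubilized, protein by BCA, radioactivity by scintillation counting.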
# [2] = AUC (0 to 24 hrs) in dog at 0.5 mg/kg, po; type: ADME, organism-based, Canis lupus familiaris; design: time < 24 hr, dose 0.5 mg/kg, route oral; conditions: plasma
# Method in brief: (§1)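 Compound given iv and po as single doses; vehicles: mouse iv PEG 400, po OraPlus; dog iv DMSO, po 1% Tween-80/2% HPMC/97% water; cynomolgus iv propylene glycol, po suspension.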
# HUVEC [3] = test: Inhibition of VEGF-induced proliferation of HUVEC; type: functional, cell-based; conditions: Homo sapiens
# [4] = Volume of distribution at steady state in Sprague-Dawley rat at 0.5 mg/kg, iv; type: ADME, organism-based; design: dose 0.5 mg/kg, route intravenous; conditions: in vivo, read-out: Vdss
# Method in brief: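 Male Sprague–Dawley rats dosed iv at 0.5 mg/kg as DMSO solution or po at 2 mg/kg as suspension in 100% OraPlus. Serial jugular blood, plasma LC-MS/MS quantitation, noncompartmental analysis.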
# [5] = Cmax in dog at 0.5 mg/kg, po; type: ADME, organism-based, Canis lupus familiaris; design: dose 0.5 mg/kg, route oral; conditions: in vivo; method in brief: as §1
# [6] = molecular target: Mast/stem cell growth factor receptor Kit (Homo sapiens) (UniProt P10721); test: Inhibition of c-Kit
# [7] = Mean residence time in cynomolgus monkey at 0.5 mg/kg, iv; type: ADME, organism-based, Macaca fascicularis; design: dose 0.5 mg/kg, route intravenous; conditions: in vivo; method in brief: as §1
# [8] = Protein binding in dog plasma; type: ADME, organism-based, Canis lupus familiaris; conditions: read-out: PPB (converted)
# Method in brief: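 Compound spiked into plasma at 5 µg/mL (12.9 µM) from a DMSO stock, incubated 37 °C 15 min, then ultracentrifuged 3 h at 37 °C. Supernatant below lipid layer measured by LC-MS (n = 6) against QC in plasma filtrate; % bound = 1 − (centrifuged concentration / mean QC) × 100.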
# [9] = Clearance in mouse at 2 mg/kg, iv; type: ADME, organism-based; design: dose 2 mg/kg, route intravenous; conditions: in vivo; method in brief: as §1
# [10] = Mean residence time in dog at 0.5 mg/kg, iv; type: ADME, organism-based, Canis lupus familiaris; design: dose 0.5 mg/kg, route intravenous; conditions: in vivo
# Method in brief: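 Intravenous dosing of male/unspecified animals per species; vehicles: mouse 2 mg/kg in Peg 400, dog 0.5 mg/kg in DMSO, cynomolgus monkey 0.5 mg/kg in propylene glycol. Parameters from plasma concentration–time data by noncompartmental analysis.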
# [11] = molecular target: Tyrosine-protein kinase Lyn (Homo sapiens, UniProt P07948); test: Inhibition of Lyn
# [12] = molecular target: Vascular endothelial growth factor receptor 2 (Homo sapiens, UniProt P35968)
# [13] = Half life in dog at 0.5 mg/kg, po; type: ADME, organism-based, Canis lupus familiaris; design: dose 0.5 mg/kg, route oral; conditions: in vivo; method in brief: as §1
# Calu-6 (Homo sapiens) [14] = test: Antitumor activity in human Calu6 cell xenografted CD1 nu/nu mouse assessed as inhibition of tumor growth at 20 mg/kg, po qd for 14 days; conditions: Calu-6, po, 336 h, read-out: TGI
# Calu-6 (Homo sapiens) [15] = test: Antitumor activity in human Calu6 cell xenografted CD1 nu/nu mouse assessed as inhibition of tumor growth at 60 mg/kg, po qd for 14 days; conditions: Calu-6, po, 336 h, read-out: TGI
# [16] = Half life in Sprague-Dawley rat at 0.5 mg/kg, iv; type: ADME, organism-based; design: dose 0.5 mg/kg, route intravenous; conditions: in vivo
# Method in brief: (§2)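 Male Sprague–Dawley rats dosed iv via femoral vein as DMSO solution (1 or 0.5 mg/kg) or po by gavage as OraPlus suspension (pH 2.0–2.2 with methanesulfonic acid; 10 or 2 mg/kg). Serial jugular blood over 12–24 h; plasma acetonitrile precipitation, LC-MS/MS (MRM) with internal standard; noncompartmental parameters.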
# HUVEC [17] = test: Inhibition of bFGF-induced proliferation of HUVEC; type: functional, cell-based; conditions: Homo sapiens
# Method in brief: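 HUVEC seeded at 3000/well in DMEM with 10% FBS, 22 h; 2 h preincubation with serial compound dilutions, then 50 ng/mL VEGF or 20 ng/mL bFGF for 72 h at 37 °C. Freeze–thaw, CyQuant DNA dye read-out; IC50 by four-parameter logistic fit, averaged over ≥2 experiments.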
# [18] = Oral bioavailability in cynomolgus monkey at 2 mg/kg; type: ADME, organism-based, Macaca fascicularis; conditions: in vivo
# Method in brief: (§3)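 Oral suspension dosing; vehicles: mouse 10 mg/kg in OraPlus, dog 0.5 mg/kg in 1% Tween-80/2% HPMC/97% water, cynomolgus monkey 2 mg/kg.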
# [19] = Cmax in VEGF-soaked disk implanted in Sprague-Dawley rat; type: ADME, organism-based; conditions: in vivo
# [20] = Tmax in dog at 0.5 mg/kg, po; type: ADME, organism-based, Canis lupus familiaris; design: dose 0.5 mg/kg, route oral; conditions: in vivo; method in brief: as §3
# [21] = Intrinsic clearance in rat liver microsomes at 1 uM; type: ADME, Microsome; conditions: read-out: Stability
# Method in brief: (§4)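 Human or rat liver microsomes (0.25 mg protein/mL) with 1 mM NADPH, 2 mM MgCl2 in 50 mM potassium phosphate pH 7.4 at 37 °C; compound 1 µM final. Sampled 0–40 min into acetonitrile, LC-MS/MS; ln % remaining vs time slope gives T1/2; CLint = (0.693/T1/2)/0.25 mg/mL.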
# [22] = molecular target: Macrophage colony-stimulating factor 1 receptor (Homo sapiens) (UniProt P07333); test: Inhibition of c-fms
# [23] = Clearance in Sprague-Dawley rat at 0.5 mg/kg, iv; type: ADME, organism-based; design: dose 0.5 mg/kg, route intravenous; conditions: in vivo; method in brief: as §2
# HT-29 = test: Antitumor activity in human HT29 cell xenografted CD1 nu/nu mouse assessed as inhibition of tumor growth at 10 mg/kg, po qd for 14 days; type: functional; conditions: HT-29, 336 h, read-out: TGI
# Method in brief: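 Female CD-1 nu/nu mice, 4–8 weeks, implanted sc in hind flank with 1 × 10^7 HT29 (DMEM high glucose, 5% FBS) or Calu-6 (RPMI 1640, 10% FBS) cells; treatment began at 13–14 days (~300 mm3). Methanesulfonate salt given po qd in OraPlus for 14 days; caliper volumes twice weekly; n = 10/group; RMANOVA with Scheffé test.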
# [24] = molecular target: Receptor-type tyrosine-protein kinase FLT3 (Homo sapiens) (UniProt P36888); test: Inhibition of Flt3
# [25] = AUC (0 to 24 hrs) in human HT29 cell xenografted CD1 nu/nu mouse at 10 mg/kg, po qd; type: ADME, organism-based, HT-29; design: time < 24 hr, dose 10 mg/kg, route oral; conditions: in vivo
# Angiopoietin-1 receptor = Angiopoietin-1 receptor (Homo sapiens, UniProt Q02763); test: Inhibition of Tie2
# [26] = Cmax in cynomolgus monkey at 2 mg/kg, po; type: ADME, organism-based, Macaca fascicularis; design: dose 2 mg/kg, route oral; conditions: in vivo; method in brief: as §1
# [27] = Half life in cynomolgus monkey at 2 mg/kg, po; type: ADME, organism-based, Macaca fascicularis; design: dose 2 mg/kg, route oral; conditions: in vivo; method in brief: as §1
# [28] = Intrinsic clearance in human liver microsomes at 1 uM; type: ADME, Microsome; conditions: read-out: Stability; method in brief: as §4
# Calu-6 (Homo sapiens) [29] = test: Antitumor activity in human Calu6 cell xenografted CD1 nu/nu mouse assessed as inhibition of tumor growth at 6 mg/kg, po qd for 14 days; conditions: Calu-6, po, 336 h, read-out: TGI
# [30] = Oral bioavailability in mouse at 10 mg/kg; type: ADME, organism-based; conditions: in vivo; method in brief: as §3
# Aurora kinase B = Aurora kinase B (Homo sapiens, UniProt Q96GD4); test: Inhibition of Aurora B
# [31] = Clearance in cynomolgus monkey at 0.5 mg/kg, iv; type: ADME, organism-based, Macaca fascicularis; design: dose 0.5 mg/kg, route intravenous; conditions: in vivo; method in brief: as §1
# Chain of Aurora kinase B (Q96GD4 whole entry): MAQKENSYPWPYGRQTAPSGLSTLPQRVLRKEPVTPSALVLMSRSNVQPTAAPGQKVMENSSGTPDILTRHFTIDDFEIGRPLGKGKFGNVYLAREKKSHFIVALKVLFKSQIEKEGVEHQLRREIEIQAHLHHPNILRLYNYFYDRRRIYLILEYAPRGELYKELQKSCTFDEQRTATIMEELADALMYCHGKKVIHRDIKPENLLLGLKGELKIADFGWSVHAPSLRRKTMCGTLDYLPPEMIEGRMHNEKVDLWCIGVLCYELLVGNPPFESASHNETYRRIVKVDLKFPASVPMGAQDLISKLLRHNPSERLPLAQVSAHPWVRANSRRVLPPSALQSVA
# Chain of Receptor-type tyrosine-protein kinase FLT3 (Homo sapiens) (P36888 whole entry): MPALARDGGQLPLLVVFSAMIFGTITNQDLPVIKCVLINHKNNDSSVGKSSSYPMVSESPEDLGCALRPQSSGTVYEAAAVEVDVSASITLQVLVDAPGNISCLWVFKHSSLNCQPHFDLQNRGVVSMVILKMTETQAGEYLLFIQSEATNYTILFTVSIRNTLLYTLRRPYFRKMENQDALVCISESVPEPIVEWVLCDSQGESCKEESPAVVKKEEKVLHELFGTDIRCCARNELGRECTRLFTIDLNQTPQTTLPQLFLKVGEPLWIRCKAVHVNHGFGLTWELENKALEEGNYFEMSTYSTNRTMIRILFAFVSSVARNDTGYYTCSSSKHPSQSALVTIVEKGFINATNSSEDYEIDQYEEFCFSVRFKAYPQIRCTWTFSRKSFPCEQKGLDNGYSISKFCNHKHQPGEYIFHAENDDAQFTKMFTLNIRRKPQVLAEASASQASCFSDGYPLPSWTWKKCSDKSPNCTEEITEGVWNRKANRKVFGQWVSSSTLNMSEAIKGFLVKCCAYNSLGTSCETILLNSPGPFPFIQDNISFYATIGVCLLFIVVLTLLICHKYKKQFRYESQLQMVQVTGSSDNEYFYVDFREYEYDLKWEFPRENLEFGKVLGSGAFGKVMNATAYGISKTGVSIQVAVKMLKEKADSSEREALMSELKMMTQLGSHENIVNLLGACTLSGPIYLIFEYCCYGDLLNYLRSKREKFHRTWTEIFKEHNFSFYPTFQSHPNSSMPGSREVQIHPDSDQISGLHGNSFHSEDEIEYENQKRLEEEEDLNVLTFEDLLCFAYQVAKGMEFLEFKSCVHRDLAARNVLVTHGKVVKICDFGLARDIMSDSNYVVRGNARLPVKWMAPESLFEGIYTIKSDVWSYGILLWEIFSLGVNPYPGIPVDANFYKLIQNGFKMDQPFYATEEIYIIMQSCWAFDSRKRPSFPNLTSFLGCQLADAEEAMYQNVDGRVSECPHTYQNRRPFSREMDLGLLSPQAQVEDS
# Chain of Macrophage colony-stimulating factor 1 receptor (Homo sapiens) (P07333 whole entry): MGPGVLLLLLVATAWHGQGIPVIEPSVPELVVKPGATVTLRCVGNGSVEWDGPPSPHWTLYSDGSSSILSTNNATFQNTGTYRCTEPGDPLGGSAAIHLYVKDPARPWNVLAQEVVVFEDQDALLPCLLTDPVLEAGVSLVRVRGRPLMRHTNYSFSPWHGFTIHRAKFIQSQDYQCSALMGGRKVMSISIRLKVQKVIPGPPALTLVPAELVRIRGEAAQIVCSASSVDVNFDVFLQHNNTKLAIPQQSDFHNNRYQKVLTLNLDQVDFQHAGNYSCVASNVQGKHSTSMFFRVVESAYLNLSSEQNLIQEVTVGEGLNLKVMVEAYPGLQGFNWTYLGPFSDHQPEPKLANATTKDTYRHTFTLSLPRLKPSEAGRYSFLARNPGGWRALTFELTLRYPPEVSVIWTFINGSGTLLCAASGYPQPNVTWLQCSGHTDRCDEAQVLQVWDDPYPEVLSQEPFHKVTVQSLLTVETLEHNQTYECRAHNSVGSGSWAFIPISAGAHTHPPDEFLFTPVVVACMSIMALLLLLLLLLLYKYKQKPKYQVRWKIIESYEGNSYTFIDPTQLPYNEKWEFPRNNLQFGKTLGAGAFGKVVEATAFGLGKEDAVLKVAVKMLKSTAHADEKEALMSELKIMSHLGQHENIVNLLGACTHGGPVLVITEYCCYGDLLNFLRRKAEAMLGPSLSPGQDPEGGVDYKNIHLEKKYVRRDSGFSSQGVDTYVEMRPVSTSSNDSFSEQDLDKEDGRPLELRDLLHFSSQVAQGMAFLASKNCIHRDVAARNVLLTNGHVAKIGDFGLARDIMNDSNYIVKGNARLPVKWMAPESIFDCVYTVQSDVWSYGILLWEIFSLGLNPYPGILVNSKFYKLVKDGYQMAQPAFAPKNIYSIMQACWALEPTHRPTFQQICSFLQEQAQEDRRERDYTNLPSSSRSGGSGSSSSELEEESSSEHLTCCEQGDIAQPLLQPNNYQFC
# Chain of Tyrosine-protein kinase Lyn (P07948 whole entry): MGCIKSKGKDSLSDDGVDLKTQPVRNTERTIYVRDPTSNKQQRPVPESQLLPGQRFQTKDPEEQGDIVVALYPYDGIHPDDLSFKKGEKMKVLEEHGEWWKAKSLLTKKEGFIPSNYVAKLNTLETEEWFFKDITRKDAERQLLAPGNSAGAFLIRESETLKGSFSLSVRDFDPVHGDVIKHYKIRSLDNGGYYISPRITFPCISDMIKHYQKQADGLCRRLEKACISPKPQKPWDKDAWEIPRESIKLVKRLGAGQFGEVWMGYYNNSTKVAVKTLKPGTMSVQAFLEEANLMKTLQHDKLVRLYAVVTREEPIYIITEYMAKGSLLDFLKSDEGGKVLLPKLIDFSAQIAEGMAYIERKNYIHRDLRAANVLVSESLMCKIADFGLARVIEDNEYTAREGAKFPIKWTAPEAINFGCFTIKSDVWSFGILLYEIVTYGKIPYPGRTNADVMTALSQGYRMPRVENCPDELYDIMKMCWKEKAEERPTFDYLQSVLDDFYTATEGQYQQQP
# Chain of Mast/stem cell growth factor receptor Kit (Homo sapiens) (P10721 whole entry): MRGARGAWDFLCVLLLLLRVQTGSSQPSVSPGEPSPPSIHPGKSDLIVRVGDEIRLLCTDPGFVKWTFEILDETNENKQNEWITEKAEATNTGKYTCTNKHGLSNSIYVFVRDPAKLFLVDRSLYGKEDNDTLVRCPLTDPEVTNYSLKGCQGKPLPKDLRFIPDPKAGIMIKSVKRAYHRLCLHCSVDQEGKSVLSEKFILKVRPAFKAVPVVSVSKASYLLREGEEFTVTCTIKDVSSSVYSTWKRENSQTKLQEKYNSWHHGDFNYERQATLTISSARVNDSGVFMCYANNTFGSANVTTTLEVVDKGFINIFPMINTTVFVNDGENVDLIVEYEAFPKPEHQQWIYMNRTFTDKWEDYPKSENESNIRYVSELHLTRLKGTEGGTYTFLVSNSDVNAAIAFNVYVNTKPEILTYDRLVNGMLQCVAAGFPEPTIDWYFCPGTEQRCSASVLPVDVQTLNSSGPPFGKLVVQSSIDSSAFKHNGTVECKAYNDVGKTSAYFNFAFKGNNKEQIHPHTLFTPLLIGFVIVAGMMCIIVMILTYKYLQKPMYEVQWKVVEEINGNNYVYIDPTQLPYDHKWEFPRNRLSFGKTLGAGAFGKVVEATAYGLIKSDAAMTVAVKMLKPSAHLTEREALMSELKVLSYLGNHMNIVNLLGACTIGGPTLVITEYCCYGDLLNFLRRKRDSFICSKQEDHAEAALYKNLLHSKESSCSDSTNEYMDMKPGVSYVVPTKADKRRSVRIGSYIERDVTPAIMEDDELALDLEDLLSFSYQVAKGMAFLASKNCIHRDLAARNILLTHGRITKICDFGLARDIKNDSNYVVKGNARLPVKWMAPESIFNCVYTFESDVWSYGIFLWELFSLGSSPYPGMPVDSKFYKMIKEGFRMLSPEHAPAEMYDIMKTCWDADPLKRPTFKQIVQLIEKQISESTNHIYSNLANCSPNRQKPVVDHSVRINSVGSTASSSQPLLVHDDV
# Chain of Angiopoietin-1 receptor (Q02763 whole entry): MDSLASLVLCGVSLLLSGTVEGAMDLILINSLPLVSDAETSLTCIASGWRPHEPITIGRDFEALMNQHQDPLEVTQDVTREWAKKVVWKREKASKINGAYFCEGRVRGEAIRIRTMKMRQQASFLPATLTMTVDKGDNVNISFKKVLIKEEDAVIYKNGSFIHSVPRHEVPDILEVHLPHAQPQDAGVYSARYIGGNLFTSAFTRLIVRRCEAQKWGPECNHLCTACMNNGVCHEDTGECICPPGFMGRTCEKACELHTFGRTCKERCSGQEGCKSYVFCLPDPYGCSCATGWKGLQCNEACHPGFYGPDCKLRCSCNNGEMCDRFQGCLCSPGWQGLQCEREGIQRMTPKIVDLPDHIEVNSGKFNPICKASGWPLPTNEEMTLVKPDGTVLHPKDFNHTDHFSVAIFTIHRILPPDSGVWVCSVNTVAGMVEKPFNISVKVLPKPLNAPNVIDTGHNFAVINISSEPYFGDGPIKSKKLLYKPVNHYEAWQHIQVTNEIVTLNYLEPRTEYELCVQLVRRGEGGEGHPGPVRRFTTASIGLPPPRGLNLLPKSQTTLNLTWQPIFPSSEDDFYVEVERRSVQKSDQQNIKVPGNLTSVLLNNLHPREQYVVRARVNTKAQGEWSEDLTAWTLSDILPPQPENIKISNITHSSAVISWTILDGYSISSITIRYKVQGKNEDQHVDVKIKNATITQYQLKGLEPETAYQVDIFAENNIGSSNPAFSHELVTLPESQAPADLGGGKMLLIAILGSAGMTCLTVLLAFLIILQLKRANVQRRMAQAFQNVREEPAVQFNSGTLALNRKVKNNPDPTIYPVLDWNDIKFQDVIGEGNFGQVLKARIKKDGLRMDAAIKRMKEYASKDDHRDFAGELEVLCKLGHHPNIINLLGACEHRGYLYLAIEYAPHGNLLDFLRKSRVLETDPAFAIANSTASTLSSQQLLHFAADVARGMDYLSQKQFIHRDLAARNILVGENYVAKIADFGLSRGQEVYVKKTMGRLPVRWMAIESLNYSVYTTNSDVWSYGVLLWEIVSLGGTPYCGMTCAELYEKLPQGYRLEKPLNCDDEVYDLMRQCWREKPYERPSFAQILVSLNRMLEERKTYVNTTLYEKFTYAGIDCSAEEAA
compound,measurement,setting,value
COc1cc2nccc(Oc3ccc4c(C(N)=O)cccc4c3)c2cc1OC,solubility,[1],> 200 µg/mL
same,Stability,Liver microsomes,3.2 pmol/mg/h
same,AUC(0-t) at 24 h,[2],3650 ng·h/mL
same,IC50,HUVEC [3],2.1 nM
same,Vd,[4],1.06 L/kg
same,Cmax,[5],464 ng/mL
same,Activity,[6],Active
same,MRT,[7],8.6 h
same,fraction unbound,[8],0.038
same,clearance,[9],42.4 mL/min/kg
same,MRT,[10],18 h
same,IC50,[11],88 nM
same,IC50,[12],0.9 nM
same,half-life,[13],16 h
same,inhibition in vivo at 20 mg/kg,Calu-6 (Homo sapiens) [14],85%
same,inhibition in vivo at 60 mg/kg,Calu-6 (Homo sapiens) [15],88%
same,half-life,[16],6 h
same,IC50,HUVEC [17],230 nM
same,bioavailability,[18],51%
same,Cmax,[19],50 nM
same,Tmax,[20],0.75 h
same,microsomal CLint at 1 µM,[21],32 µL/min/mg
same,Activity,[22],Active
same,clearance,[23],3.73 mL/min/kg
same,inhibition in vivo at 10 mg/kg,HT-29,85%
same,Activity,[24],inactive
same,AUC at 24 h,[25],3.9 µM·h
same,IC50,Angiopoietin-1 receptor,25000 nM
same,Cmax,[26],1050 ng/mL
same,half-life,[27],13 h
same,microsomal CLint at 1 µM,[28],7 µL/min/mg
same,inhibition in vivo at 6 mg/kg,Calu-6 (Homo sapiens) [29],52%
same,bioavailability,[30],39%
same,IC50,Aurora kinase B,220 nM
same,clearance,[31],13 mL/min/kg

# Reference: ChEMBL document CHEMBL1144684, “Evaluation of a series of naphthamides as potent, orally active vascular endothelial growth factor receptor-2 tyrosine kinase inhibitors” (J Med Chem, 2008)
